According to ChEMBL document CHEMBL1148218, “Structures of new beta-carboline-type alkaloids with antiallergic effects from Stellaria dichotoma(1,2)” (J Nat Prod, 2004):
Where a name gives a salt, the structure may show the parent alone.

How the values were obtained:
RBL-2H3 [1] = assay: Inhibition of beta-hexosaminidase in anti-DNP IgE sensitized rat RBL2H3 cells at 100 uM after 10 mins; type: functional; settings: RBL-2H3, 10 min
Procedure, shortened: (§1)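 IgE-sensitized RBL-2H3 cells (2 × 10^5/well) in Siraganian buffer with 5.6 mM glucose, 1 mM CaCl2, 0.1% BSA, 10 min at 37 °C; sample in DMSO (final 0.1%) added for 10 min, then DNP-BSA (final 10 μg/mL). After 10 min supernatant reacted with 1 mM p-nitrophenyl-N-acetyl-β-D-glucosaminide, pH 4.5, 37 °C, 1 h; stopped at pH 10, A405. Percent inhibition; IC50 determined graphically.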

RBL-2H3 [2] = assay: Inhibition of anti-DNP IgE-induced IL4 production in rat RBL2H3 cells after 4 hrs by ELISA; type: functional, cell-based; settings: RBL-2H3, 4 h
Procedure, shortened: (§2)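 RBL-2H3 cells (2 × 10^5/well in MEM) sensitized with anti-DNP IgE, then stimulated with DNP-BSA antigen in presence of sample; TNF-α and IL-4 in medium measured 4 h later by rat ELISA. Percent inhibition calculated; IC50 read graphically.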

RBL-2H3 [3] = assay: Inhibition of beta-hexosaminidase in anti-DNP IgE sensitized rat RBL2H3 cells after 10 mins; type: functional, cell-based; settings: RBL-2H3, 10 min; procedure, shortened: as §1
RBL-2H3 [4] = assay: Inhibition of anti-DNP IgE-induced TNFalpha production in rat RBL2H3 cells after 4 hrs by ELISA; type: functional, cell-based; settings: RBL-2H3, 4 h; procedure, shortened: as §2
Mus musculus = assay: Antiallergic activity in ddY mouse ear at 200 mg/kg, po by passive cutaneous anaphylaxis reaction; type: functional

CCC(O)c1cc(OC)c2c(c1)OCO2 (configuration not stated)
inhibition at 100 µM (RBL-2H3 [1]): 1.2%

COc1ccc(CCC(=O)O)cc1OC
inhibition at 100 µM (RBL-2H3 [1]): 2.3%

O=Cc1ccc(CO)[nH]1
inhibition at 100 µM (RBL-2H3 [1]): 8.5%

O=Cc1ccc(CO)o1 [AES-103]
inhibition at 100 µM (RBL-2H3 [1]): 3.4%

COc1cc(C(C)=O)ccc1O [APOCYNIN]
inhibition at 100 µM (RBL-2H3 [1]): 2.3%

C[C@H](O)c1nc(C(=O)O)cc2c1[nH]c1ccccc12 [DICHOTOMINE A]
inhibition at 100 µM (RBL-2H3 [1]): 5.9%

O=C(O)c1cc2c([nH]c3ccccc32)c([C@@H](O)CO)n1 [DICHOTOMINE B]
inhibition at 100 µM (RBL-2H3 [1]): 1.2%

COC(=O)c1cc2c([nH]c3ccccc32)c([C@@H](O)CO)n1 [DICHOTOMINE C]
inhibition at 100 µM (RBL-2H3 [1]): 89.2%
IC50 (RBL-2H3 [2]): 15 µM
IC50 (RBL-2H3 [3]): 62 µM
IC50 (RBL-2H3 [4]): 19 µM

CCCCOC(=O)c1cc2c([nH]c3ccccc32)c([C@@H](O)CO)n1 [DICHOTOMINE D]
inhibition at 100 µM (RBL-2H3 [1]): 11.2%

CN1CCC(=C2c3ccccc3CC(=O)c3sccc32)CC1 [KETOTIFEN FUMARATE]
IC50 (RBL-2H3 [3]): 220 µM

COc1ccc(/C=C/C(=O)Nc2ccccc2C(=O)O)cc1OC [TRANILAST]
inhibition in vivo at 200 mg/kg (Mus musculus): 72.4%
IC50 (RBL-2H3 [3]): 490 µM

COc1cc(C(=O)O)ccc1O [VANILLIC ACID]
inhibition at 100 µM (RBL-2H3 [1]): 8.4%

COc1cc(C=O)ccc1O [VANILLIN]
inhibition at 100 µM (RBL-2H3 [1]): 5.9%
